Measured values taken from ChEMBL document CHEMBL1155341, “Synthesis and antibacterial activity of 7-(1,2,3,4-tetrahydropyrrolo[1,2-a]pyrazin-7-yl) quinolones” (2009).
Values after ≈ are worked out from the molar mass of the structure shown. Active and inactive are the calls of the source. The rule behind the calls is not given here.

Tests used:
Assay type in all cases: functional
[1] = tested on: Staphylococcus aureus; assay: Antibacterial activity against ciprofloxacin susceptible Staphylococcus aureus subsp. aureus ATCC 13709 by broth microdilution method
Procedure, shortened: (§1)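 Broth microdilution per CLSI (NCCLS M7-A5) guidelines; MIC taken as lowest concentration inhibiting visible growth. Strains are ciprofloxacin-susceptible reference strains.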

[2] = tested on: Streptococcus pneumoniae; assay: Antibacterial activity against ciprofloxacin susceptible Streptococcus pneumoniae ATCC 49619 by broth microdilution method; procedure, shortened: as §1
[3] = tested on: Escherichia coli; assay: Antibacterial activity against ciprofloxacin susceptible Escherichia coli ATCC 25922 by broth microdilution method; procedure, shortened: as §1
[4] = tested on: Streptococcus pneumoniae; assay: Antibacterial activity against ciprofloxacin resistant Streptococcus pneumoniae OC5462 by broth microdilution method
Procedure, shortened: (§2)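 MIC determined by broth microdilution following CLSI (formerly NCCLS) M7-A5 guidelines for aerobically growing bacteria. MIC is the lowest compound concentration inhibiting visible growth. Strains are ciprofloxacin-resistant clinical isolates tested within a six-strain abbreviated panel.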

[5] = tested on: Streptococcus pneumoniae; assay: Antibacterial activity against ciprofloxacin resistant Streptococcus pneumoniae OC5458 by broth microdilution method; procedure, shortened: as §2
[6] = tested on: Streptococcus pneumoniae; assay: Antibacterial activity against ciprofloxacin resistant Streptococcus pneumoniae OC5465 by broth microdilution method; procedure, shortened: as §2
[7] = tested on: Staphylococcus aureus; assay: Antimicrobial activity against Staphylococcus aureus subsp. aureus ATCC 13709 infected in po dosed Swiss Webster mouse treated 1 hr after infection measured fter 3 days; conditions: ATCC 13709, po
Procedure, shortened: (§3)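 Female Swiss-Webster mice infected ip with S. aureus ATCC13709; test compound given subcutaneously or orally 1 h post-infection; mortality followed for three days; untreated infected mice served as controls.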

[8] = tested on: Staphylococcus aureus; assay: Antimicrobial activity against Staphylococcus aureus subsp. aureus ATCC 13709 infected in sc dosed Swiss Webster mouse treated 1 hr after infection measured fter 3 days; conditions: ATCC 13709, sc; procedure, shortened: as §3

Compound: C[C@@H]1NCCn2cc(-c3c(F)cc4c5c3OC[C@H](C)N5CC(C(=O)O)C4=O)cc21 (stereo not given in full)
- MIC [1]: 0.25 µg/mL (≈ 0.626 µM)
- MIC [2]: 1 µg/mL (≈ 2.5 µM)
- MIC [3]: 4 µg/mL (≈ 10 µM)
- MIC [4]: 8 µg/mL (≈ 20 µM)
- MIC [5]: 4 µg/mL (≈ 10 µM)
- MIC [6]: 0.5 µg/mL (≈ 1.25 µM)

Compound: COc1c(-c2cc3n(c2)C[C@@H](C)NC3)c(F)cc2c1N(C1CC1)CC(C(=O)O)C2=O (stereo not given in full)
- MIC [1]: 0.25 µg/mL (≈ 0.605 µM)
- MIC [2]: 0.25 µg/mL (≈ 0.605 µM)
- MIC [3]: 1 µg/mL (≈ 2.42 µM)
- MIC [4]: 2 µg/mL (≈ 4.84 µM)
- MIC [5]: 1 µg/mL (≈ 2.42 µM)
- MIC [6]: 0.5 µg/mL (≈ 1.21 µM)

Compound: C[C@H]1Cn2cc(-c3ccc4c(c3OC(F)F)N(C3CC3)CC(C(=O)O)C4=O)cc2CN1 (stereo not given in full)
- MIC [1]: 0.12 µg/mL (≈ 0.278 µM)
- MIC [2]: 1 µg/mL (≈ 2.32 µM)
- MIC [3]: 1 µg/mL (≈ 2.32 µM)
- MIC [4]: 8 µg/mL (≈ 18.5 µM)
- MIC [5]: 1 µg/mL (≈ 2.32 µM)
- MIC [6]: 1 µg/mL (≈ 2.32 µM)

Compound: C[C@H]1NCCn2cc(-c3ccc4c(c3OC(F)F)N(C3CC3)CC(C(=O)O)C4=O)cc21 (stereo not given in full)
- MIC [1]: 0.5 µg/mL (≈ 1.16 µM)
- MIC [2]: 1 µg/mL (≈ 2.32 µM)
- MIC [3]: 4 µg/mL (≈ 9.27 µM)
- MIC [4]: 16 µg/mL (≈ 37.1 µM)
- MIC [5]: 8 µg/mL (≈ 18.5 µM)
- MIC [6]: 4 µg/mL (≈ 9.27 µM)

Compound: C[C@@H]1NCCn2cc(-c3cc4c(cc3F)C(=O)C(C(=O)O)CN4C3CC3)cc21 (stereo not given in full)
- MIC [1]: 0.25 µg/mL (≈ 0.652 µM)
- MIC [2]: 1 µg/mL (≈ 2.61 µM)
- MIC [3]: 4 µg/mL (≈ 10.4 µM)
- MIC [4]: 16 µg/mL (≈ 41.7 µM)
- MIC [5]: 4 µg/mL (≈ 10.4 µM)
- MIC [6]: 0.5 µg/mL (≈ 1.3 µM)

Compound: C[C@H]1NCCn2cc(-c3cc4c(cc3F)C(=O)C(C(=O)O)CN4C3CC3)cc21 (stereo not given in full)
- MIC [1]: 0.25 µg/mL (≈ 0.652 µM)
- MIC [2]: 1 µg/mL (≈ 2.61 µM)
- MIC [3]: 4 µg/mL (≈ 10.4 µM)
- MIC [4]: 16 µg/mL (≈ 41.7 µM)
- MIC [5]: 8 µg/mL (≈ 20.9 µM)
- MIC [6]: 0.25 µg/mL (≈ 0.652 µM)

Compound: COc1c(-c2cc3n(c2)CCN[C@H]3C)c(F)cc2c1N(C1CC1)CC(C(=O)O)C2=O (stereo not given in full)
- MIC [1]: 0.12 µg/mL (≈ 0.29 µM)
- MIC [2]: 0.5 µg/mL (≈ 1.21 µM)
- MIC [3]: 2 µg/mL (≈ 4.84 µM)
- MIC [4]: 4 µg/mL (≈ 9.67 µM)
- MIC [5]: 1 µg/mL (≈ 2.42 µM)
- MIC [6]: 0.5 µg/mL (≈ 1.21 µM)

Compound: C[C@H]1Cn2cc(-c3nc4c(cc3F)C(=O)C(C(=O)O)CN4C3CC3)cc2CN1 (stereo not given in full)
- MIC [1]: 0.06 µg/mL (≈ 0.156 µM)
- MIC [2]: 0.5 µg/mL (≈ 1.3 µM)
- MIC [3]: 2 µg/mL (≈ 5.2 µM)
- MIC [4]: 8 µg/mL (≈ 20.8 µM)
- MIC [5]: 8 µg/mL (≈ 20.8 µM)
- MIC [6]: 0.25 µg/mL (≈ 0.65 µM)

Compound: COc1c(-c2cc3n(c2)CCNC3)c(F)cc2c1N(C1CC1)CC(C(=O)O)C2=O (stereo not given)
- MIC [1]: 0.03 µg/mL (≈ 0.0751 µM)
- MIC [2]: 0.25 µg/mL (≈ 0.626 µM)
- MIC [3]: 1 µg/mL (≈ 2.5 µM)
- MIC [4]: 1 µg/mL (≈ 2.5 µM)
- MIC [5]: 1 µg/mL (≈ 2.5 µM)
- MIC [6]: 0.12 µg/mL (≈ 0.3 µM)

Compound: C[C@@H]1NCCn2cc(-c3ccc4c(c3OC(F)F)N(C3CC3)CC(C(=O)O)C4=O)cc21 (stereo not given in full)
- MIC [1]: 0.5 µg/mL (≈ 1.16 µM)
- MIC [2]: 1 µg/mL (≈ 2.32 µM)
- MIC [3]: 4 µg/mL (≈ 9.27 µM)
- MIC [4]: 16 µg/mL (≈ 37.1 µM)
- MIC [5]: 4 µg/mL (≈ 9.27 µM)
- MIC [6]: 2 µg/mL (≈ 4.64 µM)

Compound: C[C@@H]1NCCn2cc(-c3nc4c(cc3F)C(=O)C(C(=O)O)CN4c3ccc(F)cc3F)cc21 (stereo not given in full)
- MIC [1]: 1 µg/mL (≈ 2.19 µM)
- MIC [2]: 4 µg/mL (≈ 8.76 µM)
- MIC [3]: > 16 µg/mL
- MIC [4]: > 16 µg/mL
- MIC [5]: > 16 µg/mL
- MIC [6]: 8 µg/mL (≈ 17.5 µM)

Compound: C[C@H]1COc2c(-c3cc4n(c3)CCNC4)c(F)cc3c2N1CC(C(=O)O)C3=O (stereo not given in full)
- MIC [1]: 0.5 µg/mL (≈ 1.3 µM)
- MIC [2]: 2 µg/mL (≈ 5.19 µM)
- MIC [3]: > 16 µg/mL
- MIC [4]: > 16 µg/mL
- MIC [5]: > 16 µg/mL
- MIC [6]: 1 µg/mL (≈ 2.59 µM)

Compound: C[C@@H]1NCCn2cc(-c3nc4c(cc3F)C(=O)C(C(=O)O)CN4C3CC3)cc21 (stereo not given in full)
- MIC [1]: 0.5 µg/mL (≈ 1.3 µM)
- MIC [2]: 1 µg/mL (≈ 2.6 µM)
- MIC [3]: 8 µg/mL (≈ 20.8 µM)
- MIC [4]: 8 µg/mL (≈ 20.8 µM)
- MIC [5]: 8 µg/mL (≈ 20.8 µM)
- MIC [6]: 1 µg/mL (≈ 2.6 µM)

Compound: C[C@H]1Cn2cc(-c3c(F)cc4c5c3OC[C@H](C)N5CC(C(=O)O)C4=O)cc2CN1 (stereo not given in full)
- MIC [1]: 0.25 µg/mL (≈ 0.626 µM)
- MIC [2]: 1 µg/mL (≈ 2.5 µM)
- MIC [3]: 4 µg/mL (≈ 10 µM)
- MIC [4]: 8 µg/mL (≈ 20 µM)
- MIC [5]: 4 µg/mL (≈ 10 µM)
- MIC [6]: 0.5 µg/mL (≈ 1.25 µM)

Compound: O=C(O)c1cn(C2CC2)c2cc(N3CCNCC3)c(F)cc2c1=O [CIPROFLOXACIN]
- MIC [1]: 0.12 µg/mL (≈ 0.362 µM)
- MIC [2]: 1 µg/mL (≈ 3.02 µM)
- MIC [3]: 0.03 µg/mL (≈ 0.0905 µM)
- MIC [4]: > 16 µg/mL
- MIC [5]: > 16 µg/mL
- MIC [6]: > 16 µg/mL
- ED50 [7]: 10.8 mg/kg
- ED50 [8]: 1.4 mg/kg

Compound: C[C@H]1Cn2cc(-c3cc4c(cc3F)C(=O)C(C(=O)O)CN4C3CC3)cc2CN1 (stereo not given in full)
- MIC [1]: 0.06 µg/mL (≈ 0.156 µM)
- MIC [2]: 0.5 µg/mL (≈ 1.3 µM)
- MIC [3]: 2 µg/mL (≈ 5.22 µM)
- MIC [4]: 4 µg/mL (≈ 10.4 µM)
- MIC [5]: 2 µg/mL (≈ 5.22 µM)
- MIC [6]: 0.12 µg/mL (≈ 0.313 µM)

Compound: O=C(O)C1CN(C2CC2)c2c(ccc(-c3cc4n(c3)CCNC4)c2OC(F)F)C1=O (stereo not given)
- MIC [1]: 0.06 µg/mL (≈ 0.144 µM)
- MIC [2]: 0.5 µg/mL (≈ 1.2 µM)
- MIC [3]: 1 µg/mL (≈ 2.4 µM)
- MIC [4]: 8 µg/mL (≈ 19.2 µM)
- MIC [5]: inactive
- MIC [6]: 0.25 µg/mL (≈ 0.599 µM)

Compound: COc1c(-c2cc3n(c2)CCN[C@@H]3C)c(F)cc2c1N(C1CC1)CC(C(=O)O)C2=O (stereo not given in full)
- MIC [1]: 0.25 µg/mL (≈ 0.605 µM)
- MIC [2]: 2 µg/mL (≈ 4.84 µM)
- MIC [3]: 8 µg/mL (≈ 19.3 µM)
- MIC [4]: 16 µg/mL (≈ 38.7 µM)
- MIC [5]: > 16 µg/mL
- MIC [6]: 2 µg/mL (≈ 4.84 µM)

Compound: COc1c(-c2cc3n(c2)C[C@H](C)NC3)c(F)cc2c1N(C1CC1)CC(C(=O)O)C2=O (stereo not given in full)
- MIC [1]: 0.03 µg/mL (≈ 0.0726 µM)
- MIC [2]: 0.12 µg/mL (≈ 0.29 µM)
- MIC [3]: 0.5 µg/mL (≈ 1.21 µM)
- MIC [4]: 1 µg/mL (≈ 2.42 µM)
- MIC [5]: 0.5 µg/mL (≈ 1.21 µM)
- MIC [6]: 0.25 µg/mL (≈ 0.605 µM)
- ED50 [7]: 4 mg/kg
- ED50 [8]: < 1.25 mg/kg

Compound: C[C@@H]1NCCn2cc(-c3c(F)cc4c(c3OC(F)F)N(C3CC3)CC(C(=O)O)C4=O)cc21 (stereo not given in full)
- MIC [1]: 0.25 µg/mL (≈ 0.556 µM)
- MIC [2]: 2 µg/mL (≈ 4.45 µM)
- MIC [3]: 1 µg/mL (≈ 2.23 µM)
- MIC [4]: 8 µg/mL (≈ 17.8 µM)
- MIC [5]: 2 µg/mL (≈ 4.45 µM)
- MIC [6]: 2 µg/mL (≈ 4.45 µM)

Compound: C[C@H]1Cn2cc(-c3nc4c(cc3F)C(=O)C(C(=O)O)CN4c3ccc(F)cc3F)cc2CN1 (stereo not given in full)
- MIC [1]: 0.12 µg/mL (≈ 0.263 µM)
- MIC [2]: 1 µg/mL (≈ 2.19 µM)
- MIC [3]: 16 µg/mL (≈ 35.1 µM)
- MIC [4]: 16 µg/mL (≈ 35.1 µM)
- MIC [5]: 16 µg/mL (≈ 35.1 µM)
- MIC [6]: 2 µg/mL (≈ 4.38 µM)
